Test results: ChEMBL document CHEMBL2169868, “Flavone-based novel antidiabetic and antidyslipidemic agents” (J Med Chem, 2012)

What was measured:
Syrian golden hamster [1] = experiment: Antidyslipidemic activity in high fructose and high-fat diet fed dyslipidemic Syrian golden hamster model assessed as reduction in NEFA level at 30 mg/kg/day, po for 7 day, po; type: functional, Mesocricetus auratus; design: scale not given: the % may be the effect or the level left
In short: (§1)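 Syrian golden hamsters fed high-fructose high-fat diet; oral dosing in 1% gum acacia at 10, 30, 100 mg/kg (or 25 mg/kg) for 7 days, sham control given vehicle; plasma TG, cholesterol, LDL-C, HDL-C, glycerol and NEFA (kits), lipoprotein lipase activity and body weight; % change versus HFD control, six hamsters per group.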

Syrian golden hamster [2] = experiment: Antidyslipidemic activity in high fructose and high-fat diet fed dyslipidemic Syrian golden hamster model assessed as reduction in triglyceride level at 10 to 100 mg/kg/day for 7 days; type: functional, organism-based; conditions: Mesocricetus auratus; in short: as §1
Mus musculus [3] = experiment: Antidiabetic activity in po dosed diabetic C57BL/KsJ db/db mouse model assessed as reduction in postprandial glucose level in hyperglycemia measured 2 hrs post dose; type: functional
In short: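 db/db mice (C57BL/KsJ, 12−18 weeks, 40−50 g; selected by glucose 200−350 mg/dL) dosed orally daily for 10 consecutive days at 1, 3, 10, 25 or 50 mg/kg; postprandial blood glucose profile recorded on day 6 with food access interrupted; mean % change versus vehicle in 5 animals per group; Student t test.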

Rattus norvegicus = experiment: AUC in Sprague-Dawley rat at 2.5 mg/kg, iv by LC-MS/MS method; conditions: in vivo
Syrian golden hamster [4] = experiment: Reduction in body weight in high fructose and high-fat diet fed dyslipidemic Syrian golden hamster model at 100 mg/kg/day, po for 7 days; type: functional, Mesocricetus auratus; design: scale not given: the % may be the effect or the level left
In short: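 HFD-fed Syrian golden hamsters, six per group, fed a high-fructose diet. Oral dosing in 1% gum acacia for 7 days. Sham group received vehicle. Plasma TG was measured and body weight tracked. Results given as % change versus HFD control.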

Syrian golden hamster [5] = experiment: Antidyslipidemic activity in high fructose and high-fat diet fed dyslipidemic Syrian golden hamster model assessed as reduction in glycerol level at 30 mg/kg/day, po for 7 day, po; type: functional, Mesocricetus auratus; design: scale not given: the % may be the effect or the level left; in short: as §1
[6] = Cmax in Sprague-Dawley rat at 25 mg/kg, po by LC-MS/MS method; type: ADME, organism-based; design: dose 25 mg/kg, route oral; conditions: in vivo
In short: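 Male Sprague−Dawley rats given a single 25 mg/kg oral dose (aqueous 0.5% methyl cellulose suspension for one compound). Blood drawn from 0.08 to 48 h. LC-MS/MS, linear range 0.78−400 ng/mL.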

Syrian golden hamster [7] = experiment: Antidyslipidemic activity in high fructose and high-fat diet fed dyslipidemic Syrian golden hamster model assessed as reduction in LDL-cholesterol level at 100 mg/kg/day, po for 7 days; type: functional, Mesocricetus auratus; design: scale not given: the % may be the effect or the level left; in short: as §1
Mus musculus [8] = experiment: Antidyslipidemic activity in diabetic C57BL/KsJ db/db mouse model assessed as increase in plasma HDL-cholesterol level at 25 mg/kg, po qd for 10 days; type: functional
In short: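 db/db mice (blood glucose 200−350, TG 170−250, cholesterol 170−250, HDL-C 32−40 mg/dL) dosed orally at 25 mg/kg daily for 10 days; retro-orbital blood taken on day 11 for plasma TG, cholesterol and HDL-C (and HDL-C/CHOL ratio); mean % change versus vehicle control, 5 mice per group; Student t test.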

Syrian golden hamster [9] = experiment: Antidyslipidemic activity in high fructose and high-fat diet fed dyslipidemic Syrian golden hamster model assessed as reduction in triglyceride level at 10 mg/kg/day, po for 7 day, po; type: functional, Mesocricetus auratus; design: scale not given: the % may be the effect or the level left; in short: as §1

AUC (Rattus norvegicus): 666 ng·h/mL
Cmax [6]: 70.3 ng/mL
SMILES: CC(C)(C)NC[C@H](O)COc1ccc2c(=O)cc(-c3cc(OCc4ccccc4)cc(OCc4ccccc4)c3)oc2c1
Activity (Syrian golden hamster [1]): 26.3%
Activity (Syrian golden hamster [2]): Dose-dependent effect
ED50 (Mus musculus [3]): 1.72 mg/kg
Activity (Syrian golden hamster [4]): 12.5%
Activity (Syrian golden hamster [5]): 25.7%
Activity (Syrian golden hamster [7]): 68.4%
Activity (Mus musculus [8]): 33.2%
Activity (Syrian golden hamster [9]): 21.2%
